# Source: PubChem
# In the library only some 2.5% were active in any assay of this set; here they are far more common.
# SENP7 inh: SENP7 protease inhibitors, primary screen, biochemical, luminescence, uHTS; hit rate 1.5% among 330,000; AID 434973, 2010; inhibition, % at 5 µM; Sentrin-specific protease 7 (Homo sapiens), Q9BQF6; recombinant SENP7, Z-RLRGG-aminoluciferin luminescence, 40 min;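 active = inhibition above about 50% at the single test dose, limit read from the data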;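 also: plate controls were DMSO with enzyme for no effect and no enzyme buffer wells for full effect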
# SENP8 block-1: SENP8 protease inhibitors, primary screen, biochemical, luminescence. Sentrin-specific protease 8 (Homo sapiens), Q96LD8. purified SENP8, Z-RLRGG-aminoluciferin cleavage. inhibition, % at 10 µM. hit rate 1.2% among 330,000; in the data active = inhibition above about 50%
# SENP8 block-2: human SENP8 protease inhibitors, primary screen, biochemical, fluorescence, Nedd8 protein substrate, uHTS | recombinant SENP8 | hit rate 0.64% among 360,000 | AID 602440, 2012 | inhibition, % at 20 µM | Sentrin-specific protease 8 (Homo sapiens), Q96LD8; in the data active = inhibition mostly above about 40%, no sharp cut-off; inactive = mostly below about 27%
# SENP1 FRET inh: human SENP1 catalytic domain inhibitors, primary screen, biochemical, FRET, uHTS. Sentrin-specific protease 1 (Homo sapiens), Q9P0U3. recombinant SENP1 catalytic domain, CyPet-SUMO1-YPet FRET cleavage. inhibition, % at 10 µM. hit rate 0.21% among 360,000. AID 624204, 2012;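 active = inhibition at least 30% at 10 µM, raw YFP signal under a set limit, fluorescence ratio 0.5 to 1.5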;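 also: 0% = enzyme with DMSO and 100% = no enzyme wells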
#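 Controls: no-enzyme wells low, DMSO-plus-enzyme wells high control. Test system: human recombinant His6-tagged SENP1 catalytic domain enzyme. Reagent: SFCypet-SUMO1-SFYpet FRET protein substrate, 25 nM final. Doses: one dose per compound, 10 µM, 0.5% DMSO. Detection: FRET, CFP and YFP emission. Timing: 50 min reaction at room temperature.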
# SENP6 inh: SENP6 protease inhibitors, primary screen, biochemical, luminescence, uHTS; Sentrin-specific protease 6 (Homo sapiens), Q9GZR1; hit rate 1.8% among 330,000; Recombinant SENP6 catalytic domain, aminoluciferin luminescence; inhibition, % at 10 µM; AID 2599, 2010;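 active = inhibition above about 50% at the single tested dose, limit read from the data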;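 also: plate controls were DMSO wells with enzyme for no effect and DMSO wells lacking enzyme for full effect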
# Target sequence (Q9GZR1 628-1112 limits assumed): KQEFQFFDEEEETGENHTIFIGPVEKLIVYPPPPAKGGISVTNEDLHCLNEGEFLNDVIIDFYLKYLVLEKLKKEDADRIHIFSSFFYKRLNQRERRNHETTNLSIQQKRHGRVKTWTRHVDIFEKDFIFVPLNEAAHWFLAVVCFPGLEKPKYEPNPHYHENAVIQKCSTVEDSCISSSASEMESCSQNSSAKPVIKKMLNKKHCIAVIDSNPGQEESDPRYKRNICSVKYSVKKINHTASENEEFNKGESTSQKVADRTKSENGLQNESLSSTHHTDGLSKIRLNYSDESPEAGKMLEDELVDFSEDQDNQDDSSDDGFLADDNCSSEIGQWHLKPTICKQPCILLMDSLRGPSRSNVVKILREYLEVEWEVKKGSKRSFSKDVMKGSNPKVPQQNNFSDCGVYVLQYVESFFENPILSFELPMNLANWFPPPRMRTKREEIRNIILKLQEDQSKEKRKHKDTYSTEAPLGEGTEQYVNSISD
# SENP8 conf: SENP8 protease inhibitors, retest, confirmation, biochemical, luminescence, single concentration. inhibition, % at 12.5 µM. hit rate 40% among 6,200. AID 488912, 2010. shares compounds with SENP7 inh. Recombinant SENP8, Z-RLRGG-aminoluciferin luminescence, 60 min;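 active = mean inhibition across replicates above about 50%, limit read from the data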
# SENP6 conf: SENP6 protease inhibitors, confirmation, biochemical, luminescence, single concentration; shares compounds with SENP7 inh; recombinant SENP6, Z-RLRGG-aminoluciferin luminescence; inhibition, % at 12.5 µM; hit rate 58% among 6,200; AID 488915, 2010
# SENP7 conf: SENP7 protease inhibitors, retest, confirmation, biochemical, luminescence, single concentration; shares compounds with SENP7 inh; recombinant SENP7, Z-RLRGG-aminoluciferin luminescence, 40 min; inhibition, % at 12.5 µM; hit rate 69% among 6,200
# Casp3 SENP sel: caspase-3 protease inhibitors, confirmation, selectivity assay for SENP inhibitor project, biochemical, single concentration; shares compounds with SENP7 inh; purified caspase-3, Z-DEVD-aminoluciferin luminescence, 60 min; AID 488918, 2010; hit rate 60% among 6,200; inhibition, % at 12.5 µM;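 active = mean inhibition above about 50%, limit read from the data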;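 also: plate controls were enzyme with DMSO for no effect and wells without caspase-3 for full effect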
# Target sequence (P42574 28-227 limits assumed): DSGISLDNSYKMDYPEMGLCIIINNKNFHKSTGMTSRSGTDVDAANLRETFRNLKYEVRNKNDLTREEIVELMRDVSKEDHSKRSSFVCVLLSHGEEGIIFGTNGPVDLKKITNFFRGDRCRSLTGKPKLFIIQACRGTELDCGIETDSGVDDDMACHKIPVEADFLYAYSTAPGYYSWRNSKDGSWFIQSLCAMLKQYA
# Luc interf: counter-screen for SENP inhibitors: luminescence interference; shares compounds with SENP7 inh; Pre-incubated SENP8/Z-RLRGG-aminoluciferin, luciferase luminescence interference; inhibition, % at 12.5 µM; hit rate 39% among 6,200; AID 488919;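 active = mean inhibition above about 50% when retested at one dose, limit read from the data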;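 also: plate controls were DMSO wells with completed reaction for no effect and substrate without enzyme for full effect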
# Active calls of the source: *; i = inactive; . = not tested or not shown.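 The calls were made as follows, unless noted: active = mean inhibition above about 50% in the one-dose retest (limit read from the data); inactive = the rest.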
SMILES,SENP7 inh,SENP8 block-1,SENP8 block-2,SENP1 FRET inh,SENP6 inh,others
N#C/C(=C/c1ccc(O)c(O)c1)c1nc2ccccc2[nH]1,72.2*,69.8*,-85.7,-25.1,80.4*,SENP8 conf=82.1*;SENP6 conf=81.0*;SENP7 conf=94.5*;Casp3 SENP sel=78.4*;Luc interf=14.7
NC(=O)c1ccc(N2CCN(S(=O)(=O)c3ccccc3)CC2)c([N+](=O)[O-])c1,3.5,-0.9,23.9,0.7,-14.0,
Cc1cc2nc(-c3ccc(C#N)cc3)c(Cc3cccc(F)c3)n2c(C)c1Br,.,.,-89.8,23.9,.,
COc1ccc(NC(=O)NCc2ccc3c(c2)OCO3)cc1,2.6,5.6,16.1,3.1,4.6,
COc1ccccc1C(=O)NNC(=O)c1ccccc1Br,11.6,1.1,2.1,1.2,-21.9,
CCc1ccc(-c2nc(-c3ccncc3)no2)cc1,89.7*,80.0*,26.3,-0.9,87.1*,SENP8 conf=84.1*;SENP6 conf=88.0*;SENP7 conf=97.0*;Casp3 SENP sel=80.4*;Luc interf=66.6*
O=C(Oc1ccc(C(=S)N2CCCCC2)cc1)c1ccccc1F,-10.4,-14.5,28.2,1.5,-7.9,
O=C(Nc1ccc(OC(F)F)c(Cl)c1)c1cccc(OC(F)F)c1,26.8,15.3,18.2,-0.6,61.5*,SENP8 conf=52.1*;SENP6 conf=47.9;SENP7 conf=75.5*;Casp3 SENP sel=11.6;Luc interf=65.3*
COC(=O)N/N=C/c1cn(CC(C)COc2ccccc2)c2ccccc12 (stereo not drawn),-2.6,-8.4,10.6,1.5,0.5,
COc1cccc(-c2cc(C(=O)Nc3cccc(O)c3)no2)c1,97.2*,94.0*,8.7,-0.4,98.6*,SENP8 conf=88.2*;SENP6 conf=90.5*;SENP7 conf=101.6*;Casp3 SENP sel=91.8*;Luc interf=90.0*
COc1ccc(C(=O)CSc2nnc(Cc3ccccc3)o2)cc1,59.5*,-8.8,10.3,1.8,-38.3,SENP8 conf=6.6;SENP6 conf=9.4;SENP7 conf=8.1;Casp3 SENP sel=4.1;Luc interf=3.1
CC1=NN(c2ccc([N+](=O)[O-])cc2)C(=O)/C1=C\N(C)C,95.3*,93.1*,42.6*,2.5,96.9*,SENP8 conf=95.6*;SENP6 conf=95.0*;SENP7 conf=101.8*;Casp3 SENP sel=98.3*;Luc interf=95.5*
COc1ccccc1N(C)S(=O)(=O)c1ccc(C(=O)Nc2cccc(S(=O)(=O)N3CCOCC3)c2)cc1,.,.,11.0,-2.1,.,
O=C(/C=C/c1ccc([N+](=O)[O-])cc1)Nc1cccnc1,57.7*,33.1,23.2,3.7,70.6*,SENP8 conf=47.8;SENP6 conf=64.0*;SENP7 conf=91.5*;Casp3 SENP sel=76.6*;Luc interf=31.6
COc1ccc(C(=O)N2C=Cc3ccccc3C2C(N)=O)cc1 (stereo not drawn),.,.,10.9,-1.4,.,
Cc1ccc(NC(=O)c2ccccc2)cc1,50.2*,12.2,14.1,1.3,-4.8,SENP8 conf=41.7;SENP6 conf=42.1;SENP7 conf=77.5*;Casp3 SENP sel=72.0*;Luc interf=53.7*
Cc1c(CC(=O)N[C@H](C(=O)O)C(C)C)c(=O)oc2cc3c(cc12)CCC(C)(C)O3,-5.2,-7.4,-273.3,-1.3,12.9,
COc1ccc(OCC(=O)Nc2nccs2)cc1,82.6*,62.4*,12.7,0.3,26.2,SENP8 conf=77.6*;SENP6 conf=79.1*;SENP7 conf=95.4*;Casp3 SENP sel=92.9*;Luc interf=79.1*
O=C(N/N=C/c1cc([N+](=O)[O-])ccc1O)c1cc(-c2ccccc2)nc2ccccc12,-1.1,-10.7,1.4,-29.8,3.3,
O=C1C(Cl)=C(NCCc2ccccc2)C(=O)c2ccccc21,.,.,-82.1,6.3,.,
COc1ccc(CCN(C)C(=O)c2cc(=O)c3ccccc3o2)cc1OC,-8.9,-0.2,1.1,-2.0,-6.9,
Cc1ccc(-n2nc3ccc(N)cc3n2)c(C)c1,43.2,64.7*,-313.2,-116.6,78.2*,SENP8 conf=3.5;SENP6 conf=19.8;SENP7 conf=29.3;Casp3 SENP sel=11.5;Luc interf=11.9
Cc1ccsc1C(=O)Nc1ccc(C(=O)O)cc1,85.7*,79.1*,19.5,2.4,-48.9,SENP8 conf=-12.9;SENP6 conf=78.1*;SENP7 conf=95.4*;Casp3 SENP sel=95.8*;Luc interf=80.6*
CCOc1ccc(OCc2ccc(C(=O)O)o2)cc1,96.2*,94.4*,8.2,-0.6,97.0*,SENP8 conf=96.4*;SENP6 conf=98.9*;SENP7 conf=102.1*;Casp3 SENP sel=79.9*;Luc interf=97.4*
COc1ccccc1C1(O)CC2CCC(C1)N2S(=O)(=O)c1ccc(C(C)=O)cc1 (stereo not drawn),58.6*,-6.6,18.9,0.8,-12.2,SENP8 conf=4.0;SENP6 conf=3.3;SENP7 conf=10.2;Casp3 SENP sel=5.7;Luc interf=-0.4
SMILES,SENP7 inh,SENP8 block-1,SENP8 block-2,SENP1 FRET inh,SENP6 inh,others
Cc1nc(CC(=O)NNS(=O)(=O)c2cccc(Cl)c2Cl)cs1,9.9,3.6,9.2,-0.8,-8.3,
O=C1OC(c2cccs2)Sc2ccccc21 (stereo not drawn),.,.,7.0,0.3,.,
Cc1ccc2cc(NC(=O)c3ccccc3)ccc2n1,64.4*,52.9*,3.4,1.6,61.9*,SENP8 conf=7.7;SENP6 conf=43.2;SENP7 conf=81.2*;Casp3 SENP sel=73.5*;Luc interf=62.7*
O=C(NNC(=S)Nc1ccccc1Cl)c1ccccc1,91.4*,55.8*,0.7,3.2,64.6*,SENP8 conf=15.7;SENP6 conf=21.5;SENP7 conf=27.6;Casp3 SENP sel=28.1;Luc interf=34.2
C=C1C(=O)c2sccc2C(c2ccc(OC)c(OC)c2)C1COC(C)=O (stereo not drawn),.,.,13.2,1.3,.,
Cc1cnc(NC(=O)COc2ccc3c(c2)CCC3)s1,44.6,13.4,3.8,-1.1,52.3*,SENP8 conf=-15.0;SENP6 conf=4.0;SENP7 conf=21.7;Casp3 SENP sel=12.8;Luc interf=1.5
CC(/C=N/N1CCN(c2ccccc2)CC1)=C\c1ccccc1,75.5*,10.7,13.8,0.1,0.4,SENP8 conf=-10.1;SENP6 conf=-6.4;SENP7 conf=-8.6;Casp3 SENP sel=25.0;Luc interf=-3.1
Nc1[nH]c(C(=O)c2ccccc2)c(-c2ccc(Cl)cc2Cl)c1C(=O)c1ccc(Br)cc1,.,.,13.9,-6.5,.,
C=CCc1ccc(OCc2ccc(C(=O)O)o2)c(OC)c1,63.3*,64.2*,7.6,-0.3,78.6*,SENP8 conf=75.8*;SENP6 conf=75.8*;SENP7 conf=93.5*;Casp3 SENP sel=15.5;Luc interf=79.8*
CCC(C)(C)c1ccc2c(c1)C(=O)c1ccccc1C2=O,76.8*,79.0*,13.7,1.1,93.0*,SENP8 conf=10.2;SENP6 conf=83.5*;SENP7 conf=86.5*;Casp3 SENP sel=95.5*;Luc interf=79.9*
CCOC(=O)c1nn(-c2ccccc2C)c(=O)c(C#N)c1C,-1.1,2.9,-7.7,0.9,4.1,
CCn1c(SCC(=O)Nc2ccc(N3CCOCC3)cc2)nnc1C1CC1,2.2,1.4,9.0,3.9,4.9,
Cc1cccc(/C(N)=N/OC(=O)c2cccc3ccccc23)c1,86.9*,76.5*,-132.1,1.7,86.7*,SENP8 conf=86.3*;SENP6 conf=84.6*;SENP7 conf=96.1*;Casp3 SENP sel=72.3*;Luc interf=82.2*
